# Legend:
# Type in all cases: functional
# Staphylococcus aureus [1] = test: Antibacterial activity against Staphylococcus aureus ATCC 13709 by broth microdilution method
# Outline: (§1)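 CLSI broth microdilution with double dilutions in 96-well plates. For streptococci, 5% horse serum replaced lysed blood in the medium. Inocula were grown on Columbia agar with 5% sheep blood for streptococci, Mueller–Hinton chocolate agar for H. influenzae, and Mueller–Hinton agar for staphylococci. Read-out is MIC in mg/L.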
# Staphylococcus aureus [2] = test: Antibacterial activity against efflux mediated macrolide-resistant Staphylococcus aureus PK1 by broth microdilution method
# Outline: (§2)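 MICs by CLSI broth microdilution with double dilutions, except that Streptococcus medium used 5% horse serum in place of lysed blood. Bacteria were pre-grown on Columbia agar with 5% sheep blood (streptococci) or Mueller–Hinton agar (staphylococci).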
# Staphylococcus aureus [3] = test: Antibacterial activity against inducible-resistant to macrolide, licosamide and streptogramin Staphylococcus aureus 90265/97 by broth microdilution method; outline: as §2
# Escherichia coli = test: Antibacterial activity against Escherichia coli ATCC 25922 by broth microdilution method; outline: as §1
# Streptococcus pyogenes [4] = test: Antibacterial activity against constitutive-resistant to macrolide, licosamide and streptogramin Streptococcus pyogenes 166 GR-Micro by broth microdilution method; outline: as §2
# Streptococcus pneumoniae [5] = test: Antibacterial activity against constitutive-resistant to macrolide, licosamide and streptogramin Streptococcus pneumoniae 58 Spain by broth microdilution method; outline: as §2
# Streptococcus pyogenes [6] = test: Antibacterial activity against inducible-resistant to macrolide, licosamide and streptogramin Streptococcus pyogenes Finland 11 by broth microdilution method; outline: as §2
# Streptococcus pneumoniae [7] = test: Antibacterial activity against inducible-resistant to macrolide, licosamide and streptogramin Streptococcus pneumoniae 134 GR-M by broth microdilution method; outline: as §2
# Streptococcus pneumoniae [8] = test: Antibacterial activity against erythromycin susceptible Streptococcus pneumoniae SP 030 by broth microdilution method; outline: as §1
# Moraxella catarrhalis = test: Antibacterial activity against Moraxella catarrhalis ATCC 23246 by broth microdilution method; outline: as §1
# Staphylococcus aureus [9] = test: Antibacterial activity against constitutive-resistant to macrolide, licosamide and streptogramin Staphylococcus aureus PK2 by broth microdilution method; outline: as §2
# Streptococcus pneumoniae [10] = test: Antibacterial activity against efflux mediated macrolide-resistant Streptococcus pneumoniae Ci137 by broth microdilution method; outline: as §2
# Enterococcus faecalis = test: Antibacterial activity against Enterococcus faecalis ATCC 29213 by broth microdilution method; outline: as §1
# Haemophilus influenzae = test: Antibacterial activity against Haemophilus influenzae ATTC 49247 by broth microdilution method; outline: as §1
# Streptococcus pyogenes [11] = test: Antibacterial activity against efflux mediated macrolide-resistant Streptococcus pyogenes Finland 2 by broth microdilution method; outline: as §2
# Streptococcus pyogenes [12] = test: Antibacterial activity against erythromycin susceptible Streptococcus pyogenes 3565 by broth microdilution method; outline: as §1
compound,measurement,setting,value
CC[C@H]1OC(=O)[C@H](C)[C@@H](O[C@H]2C[C@@](C)(OC)[C@@H](O)[C@H](C)O2)[C@H](C)[C@@H](O[C@@H]2O[C@H](C)C[C@H](N(C)C)[C@H]2O)[C@](C)(O)C[C@@H](C)CN(C)[C@H](C)[C@@H](O)[C@]1(C)O [AZITHROMYCIN],MIC,Staphylococcus aureus [1],0.5 µg/mL
same,MIC,Staphylococcus aureus [2],> 64 µg/mL
same,MIC,Staphylococcus aureus [3],> 64 µg/mL
same,MIC,Escherichia coli,2 µg/mL
same,MIC,Streptococcus pyogenes [4],> 64 µg/mL
same,MIC,Streptococcus pneumoniae [5],> 64 µg/mL
same,MIC,Streptococcus pyogenes [6],16 µg/mL
same,MIC,Streptococcus pneumoniae [7],> 64 µg/mL
same,MIC,Streptococcus pneumoniae [8],≤ 0.125 µg/mL
same,MIC,Moraxella catarrhalis,≤ 0.125 µg/mL
same,MIC,Staphylococcus aureus [9],> 64 µg/mL
same,MIC,Streptococcus pneumoniae [10],8 µg/mL
same,MIC,Enterococcus faecalis,4 µg/mL
same,MIC,Haemophilus influenzae,1 µg/mL
same,MIC,Streptococcus pyogenes [11],8 µg/mL
same,MIC,Streptococcus pyogenes [12],≤ 0.125 µg/mL

# Reference: ChEMBL document CHEMBL2311478, “Macrolactonolides: a novel class of anti-inflammatory compounds” (Bioorg Med Chem, 2013)
